Legend:
Format in all cases: functional
Cavia porcellus [1] = species: Cavia porcellus; experiment: Tested for effect on guinea pigs sensitized with (R)-5-Methyl-3-methylene -dihydro -furan-2-one,number of animals showing no reaction
Procedure, shortened: (§1)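 Female albino Hartley guinea pigs (250–300 g) received three 0.1-mL intradermal nuchal injections on alternate days of a 1:1 FCA/saline emulsion with 5% (+)-enantiomer. After 2 weeks rest, 0.25 mL of 1% or 2% methylene chloride solution was deposited on a 2-cm2 circle and read every 24 h. Erythema/swelling was scored 0–3; av = summed intensities divided by animal number.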

Cavia porcellus [2] = species: Cavia porcellus; experiment: Tested for effect on guinea pigs sensitized with (R)-5-Methyl-3-methylene -dihydro -furan-2-one, number of animals showing erythema and swelling of the test area; procedure, shortened: as §1
Cavia porcellus [3] = species: Cavia porcellus; experiment: Tested for effect on guinea pigs sensitized with (R)-5-Methyl-3-methylene -dihydro -furan-2-one,number of animals showing erythema covering the whole test area; procedure, shortened: as §1
Cavia porcellus [4] = species: Cavia porcellus; experiment: Tested for effect on guinea pigs sensitized with (S)5-Methyl-3-methylene-dihydro- furan-2-one number of animals showing erythema and swelling of the test area.
Procedure, shortened: (§2)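 Sensitization: female albino Hartley guinea pigs (250–300 g) were given three alternate-day 0.1-mL intradermal nuchal injections of 1:1 FCA/saline emulsion containing 5% (−)-enantiomer. Challenge after 2 weeks rest used 0.25 mL of 1% or 2% methylene chloride solution on a 2-cm2 area, read every 24 h. The scale was 0 (none) to 3 (erythema/swelling beyond area); av = summed scores/animals.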

Cavia porcellus [5] = species: Cavia porcellus; experiment: Tested for effect on guinea pigs sensitized with (S)5-Methyl-3-methylene-dihydro- furan-2-onenumber of animals showing erythema covering the whole test area; procedure, shortened: as §2
Cavia porcellus [6] = species: Cavia porcellus; experiment: Tested for effect on guinea pigs sensitized with (+/-)-5-Methyl-3-methylene-dihydro-furan-2-one,number of animals showing erythema covering the whole test area
Procedure, shortened: (§3)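 Female albino Hartley guinea pigs (250–300 g), sensitized by three intradermal nuchal injections of 0.1 mL on alternate days. The emulsion was 1:1 FCA/saline with 10% racemate (5% of each antipode). After 2 weeks rest, 0.25 mL of 1% or 2% methylene chloride solution was applied to a 2-cm2 area. Reactions were scored 0–3 every 24 h; av = summed scores/animals.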

Cavia porcellus [7] = species: Cavia porcellus; experiment: Tested for effect on guinea pigs sensitized with (+/-)-5-Methyl-3-methylene-dihydro-furan-2-one, Number of sensitive animals out of 8 tested; procedure, shortened: as §3
Cavia porcellus [8] = species: Cavia porcellus; experiment: Tested for effect on guinea pigs sensitized with (R)-5-Methyl-3-methylene -dihydro -furan-2-one, Number of sensitive animals out of 8 tested; procedure, shortened: as §1
Cavia porcellus [9] = species: Cavia porcellus; experiment: Tested for effect on guinea pigs sensitized with (S)5-Methyl-3-methylene-dihydro- furan-2-one,av is calculated by adding the test intensity and divided by the number of animals; procedure, shortened: as §2
Cavia porcellus [10] = species: Cavia porcellus; experiment: Tested for effect on guinea pigs sensitized with (S)5-Methyl-3-methylene-dihydro- furan-2-one; Number of sensitive animals out of 8 tested; procedure, shortened: as §2
Cavia porcellus [11] = species: Cavia porcellus; experiment: Tested for effect on guinea pigs sensitized with (R)-5-Methyl-3-methylene -dihydro -furan-2-one,av is calculated by adding the test intensity and divided by the number of animals; procedure, shortened: as §1
Cavia porcellus [12] = species: Cavia porcellus; experiment: Tested for effect on guinea pigs sensitized with (+/-)-5-Methyl-3-methylene-dihydro-furan-2-one,number of animals showing no reaction; procedure, shortened: as §3
Cavia porcellus [13] = species: Cavia porcellus; experiment: Tested for effect on guinea pigs sensitized with (+/-)-5-Methyl-3-methylene-dihydro-furan-2-one, av is calculated by adding the test intensity and divided by the number of animals; procedure, shortened: as §3
Cavia porcellus [14] = species: Cavia porcellus; experiment: Tested for effect on guinea pigs sensitized with (S)5-Methyl-3-methylene-dihydro- furan-2-one number of animals showing erythema covering the part of the test area; procedure, shortened: as §2
Cavia porcellus [15] = species: Cavia porcellus; experiment: Tested for effect on guinea pigs sensitized with (+/-)-5-Methyl-3-methylene-dihydro-furan-2-one number of animals showing erythema and swelling of the test area; procedure, shortened: as §3
Cavia porcellus [16] = species: Cavia porcellus; experiment: Tested for effect on guinea pigs sensitized with (S)5-Methyl-3-methylene-dihydro- furan-2-one number of animals showing no reaction; procedure, shortened: as §2
Cavia porcellus [17] = species: Cavia porcellus; experiment: Tested for effect on guinea pigs sensitized with (R)-5-Methyl-3-methylene -dihydro -furan-2-one,number of animals showing erythema covering the part of the test area; procedure, shortened: as §1
Cavia porcellus [18] = species: Cavia porcellus; experiment: Tested for effect on guinea pigs sensitized with (+/-)-5-Methyl-3-methylene-dihydro-furan-2-one,number of animals showing erythema covering the part of the test area; procedure, shortened: as §3
Cavia porcellus [19] = species: Cavia porcellus; experiment: Tested for its effect on guinea pigs sensitized with (+/-)-5-Methyl-3-methylene-dihydro-furan-2-one, Number of sensitive animals out of 8 tested; procedure, shortened: as §3
Cavia porcellus [20] = species: Cavia porcellus; experiment: Tested for its effect on guinea pigs sensitized with (S)5-Methyl-3-methylene-dihydro- furan-2-one number of animals showing erythema and swelling of the test area.
Procedure, shortened: (§4)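 Albino female Hartley guinea pigs (250-300 g) got three 0.1 mL intradermal nuchal injections on alternate days of 1:1 FCA-saline emulsion with 5% enantiomer. After 2 weeks rest, 0.25 mL of 1% (enantiomers) or 1% or 2% (racemate) in methylene chloride was applied to a 2-cm2 area. Erythema/swelling scored 0-3 every 24 h; average = summed scores/animals.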

Cavia porcellus [21] = species: Cavia porcellus; experiment: Tested for its effect on guinea pigs sensitized with (+/-)-5-Methyl-3-methylene-dihydro-furan-2-one, av is calculated by adding the test intensity and divided by the number of animals; procedure, shortened: as §3
Cavia porcellus [22] = species: Cavia porcellus; experiment: Tested for its effect on guinea pigs sensitized with (S)5-Methyl-3-methylene-dihydro- furan-2-one number of animals showing erythema covering the part of the test area; procedure, shortened: as §4
Cavia porcellus [23] = species: Cavia porcellus; experiment: Tested for its effect on guinea pigs sensitized with (+/-)-5-Methyl-3-methylene-dihydro-furan-2-one,number of animals showing erythema covering the whole test area; procedure, shortened: as §3
Cavia porcellus [24] = species: Cavia porcellus; experiment: Tested for its effect on guinea pigs sensitized with (S)5-Methyl-3-methylene-dihydro- furan-2-one number of animals showing no reaction; procedure, shortened: as §4
Cavia porcellus [25] = species: Cavia porcellus; experiment: Tested for its effect on guinea pigs sensitized with (R)-5-Methyl-3-methylene -dihydro -furan-2-one,number of animals showing erythema covering the whole test area; procedure, shortened: as §4
Cavia porcellus [26] = species: Cavia porcellus; experiment: Tested for its effect on guinea pigs sensitized with (R)-5-Methyl-3-methylene -dihydro -furan-2-one,number of animals showing erythema covering the part of the test area; procedure, shortened: as §4
Cavia porcellus [27] = species: Cavia porcellus; experiment: Tested for its effect on guinea pigs sensitized with (R)-5-Methyl-3-methylene -dihydro -furan-2-one, Number of sensitive animals out of 8 tested; procedure, shortened: as §1
Cavia porcellus [28] = species: Cavia porcellus; experiment: Tested for its effect on guinea pigs sensitized with (S)5-Methyl-3-methylene-dihydro- furan-2-one; Number of sensitive animals out of 8 tested; procedure, shortened: as §4
Cavia porcellus [29] = species: Cavia porcellus; experiment: Tested for its effect on guinea pigs sensitized with (R)-5-Methyl-3-methylene -dihydro -furan-2-one,av is calculated by adding the test intensity and divided by the number of animals; procedure, shortened: as §1
Cavia porcellus [30] = species: Cavia porcellus; experiment: Tested for its effect on guinea pigs sensitized with (R)-5-Methyl-3-methylene -dihydro -furan-2-one, number of animals showing erythema and swelling of the test area; procedure, shortened: as §1
Cavia porcellus [31] = species: Cavia porcellus; experiment: Tested for its effect on guinea pigs sensitized with (R)-5-Methyl-3-methylene -dihydro -furan-2-one,number of animals showing no reaction; procedure, shortened: as §4
Cavia porcellus [32] = species: Cavia porcellus; experiment: Tested for its effect on guinea pigs sensitized with (+/-)-5-Methyl-3-methylene-dihydro-furan-2-one,number of animals showing no reaction; procedure, shortened: as §3
Cavia porcellus [33] = species: Cavia porcellus; experiment: Tested for its effect on guinea pigs sensitized with (+/-)-5-Methyl-3-methylene-dihydro-furan-2-one,number of animals showing erythema covering the part of the test area; procedure, shortened: as §3
Cavia porcellus [34] = species: Cavia porcellus; experiment: Tested for its effect on guinea pigs sensitized with (+/-)-5-Methyl-3-methylene-dihydro-furan-2-one number of animals showing erythema and swelling of the test area; procedure, shortened: as §3
Cavia porcellus [35] = species: Cavia porcellus; experiment: Tested for its effect on guinea pigs sensitized with (S)5-Methyl-3-methylene-dihydro- furan-2-one,av is calculated by adding the test intensity and divided by the number of animals; procedure, shortened: as §4
Cavia porcellus [36] = species: Cavia porcellus; experiment: Tested for its effect on guinea pigs sensitized with (S)5-Methyl-3-methylene-dihydro- furan-2-onenumber of animals showing erythema covering the whole test area; procedure, shortened: as §4

**Q.** Which Skin tests intensity (Cavia porcellus [1]) does the source give for `C=C1C[C@@H](C)OC1=O` here?
**A.** Its Skin tests intensity is 0.

**Q.** What about the Skin tests intensity (Cavia porcellus [2]) of the same molecule?
**A.** Its Skin tests intensity is 3.

**Q.** What about the Skin tests intensity (Cavia porcellus [3]) of the same molecule?
**A.** Its Skin tests intensity is 4.

**Q.** What about the Skin tests intensity (Cavia porcellus [4]) of the same molecule?
**A.** Its Skin tests intensity is 0.

**Q.** What about the Skin tests intensity (Cavia porcellus [5]) of the same molecule?
**A.** Its Skin tests intensity is 5.

**Q.** And the Skin tests intensity (Cavia porcellus [6])?
**A.** The Skin tests intensity was 1.

**Q.** What about the “No. of sensitive animals” value (Cavia porcellus [7]) of the same molecule?
**A.** Its value is 8.

**Q.** What about the “No. of sensitive animals” value (Cavia porcellus [8]) of the same molecule?
**A.** Its value is 8.

**Q.** And the av (Cavia porcellus [9])?
**A.** The av was 0.8.

**Q.** What about the “No. of sensitive animals” value (Cavia porcellus [10]) of the same molecule?
**A.** The value was 8.

**Q.** And the av (Cavia porcellus [11])?
**A.** The av was 1.3.

**Q.** What about the Skin tests intensity (Cavia porcellus [12]) of the same molecule?
**A.** Its Skin tests intensity is 0.

**Q.** What about the av (Cavia porcellus [13]) of the same molecule?
**A.** Its av is 1.7.

**Q.** What about the Skin tests intensity (Cavia porcellus [14]) of the same molecule?
**A.** Its Skin tests intensity is 3.

**Q.** What about the Skin tests intensity (Cavia porcellus [15]) of the same molecule?
**A.** The Skin tests intensity was 6.

**Q.** And the Skin tests intensity (Cavia porcellus [16])?
**A.** The Skin tests intensity was 0.

**Q.** And the Skin tests intensity (Cavia porcellus [17])?
**A.** Its Skin tests intensity is 1.

**Q.** And the Skin tests intensity (Cavia porcellus [18])?
**A.** Its Skin tests intensity is 1.

**Q.** With `C=C1C[C@H](C)OC1=O` as the molecule, how does the “No. of sensitive animals” value (Cavia porcellus [19]) read?
**A.** Its value is 8.

**Q.** What about the Skin tests intensity (Cavia porcellus [20]) of the same molecule?
**A.** The Skin tests intensity was 0.

**Q.** What about the av (Cavia porcellus [21]) of the same molecule?
**A.** The av was 1.8.

**Q.** And the Skin tests intensity (Cavia porcellus [22])?
**A.** The Skin tests intensity was 1.

**Q.** And the Skin tests intensity (Cavia porcellus [23])?
**A.** Its Skin tests intensity is 2.

**Q.** And the Skin tests intensity (Cavia porcellus [24])?
**A.** Its Skin tests intensity is 0.

**Q.** And the Skin tests intensity (Cavia porcellus [25])?
**A.** Its Skin tests intensity is 2.

**Q.** And the Skin tests intensity (Cavia porcellus [26])?
**A.** The Skin tests intensity was 3.

**Q.** What about the “No. of sensitive animals” value (Cavia porcellus [27]) of the same molecule?
**A.** Its value is 5.

**Q.** What about the “No. of sensitive animals” value (Cavia porcellus [28]) of the same molecule?
**A.** The value was 8.

**Q.** And the av (Cavia porcellus [29])?
**A.** Its av is 0.4.

**Q.** And the Skin tests intensity (Cavia porcellus [30])?
**A.** Its Skin tests intensity is 0.

**Q.** And the Skin tests intensity (Cavia porcellus [31])?
**A.** The Skin tests intensity was 3.

**Q.** And the Skin tests intensity (Cavia porcellus [32])?
**A.** Its Skin tests intensity is 0.

**Q.** And the Skin tests intensity (Cavia porcellus [33])?
**A.** The Skin tests intensity was 0.

**Q.** What about the Skin tests intensity (Cavia porcellus [34]) of the same molecule?
**A.** Its Skin tests intensity is 6.

**Q.** What about the av (Cavia porcellus [35]) of the same molecule?
**A.** Its av is 0.9.

**Q.** And the Skin tests intensity (Cavia porcellus [36])?
**A.** Its Skin tests intensity is 7.
